{
  "source": "ChEMBL document CHEMBL1125445",
  "about": "“Bis(maltolato)oxovanadium(IV) is a potent insulin mimic” (J Med Chem, 1992)",
  "format_in_all_cases": "functional, organism-based",
  "key": {"Rattus norvegicus [1]": {"system": "Rattus norvegicus", "assay": "Decrease in plasma triglyceride (mM)in male Wistar rats diabetic (D) group (number of rats = 11) where the diabetic state was induced by intravenous administration of streptozocin (STZ) at 60 mg/kg", "set-up": "dose 60 mg/kg", "method_in_brief": "(§1)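 Wistar males, with STZ diabetes from 60 mg/kg i.v. in saline or saline-injected controls. Treated groups got the compound ad libitum in drinking water (1.58 mM) and untreated groups got tap water. Plasma was taken after 4 weeks by centrifuging blood at 20000g for 10 min at 4 °C and kept at -70 °C until assay. Reported as mean ± SEM, with ANOVA then Newman-Keuls.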"}, "Rattus norvegicus [2]": {"species_on_record": "Rattus norvegicus", "assay": "Decrease in plasma insulin (microUnits/mL) in male Wistar rats diabetic treated (DT) group (number of rats = 12) which received compound dissolved in tap water", "method_in_brief": "as §1"}, "Rattus norvegicus [3]": {"species_on_record": "Rattus norvegicus", "assay": "Decrease weight(g) in male Wistar rats diabetic treated (DT) group (number of rats = 12) which received compound dissolved in tap water", "method_in_brief": "(§2)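 Male Wistar rats housed 2–3 per cage on a 12 h light/dark cycle with free food and water. Diabetes was induced by i.v. streptozocin, 60 mg/kg in 0.9% NaCl, and controls got saline. Treated groups drank the compound at 1.58 mM in tap water. Body weight was recorded daily and reported at week 4 as mean ± SEM, with ANOVA/Newman-Keuls.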"}, "Rattus norvegicus [4]": {"system": "Rattus norvegicus", "assay": "Decrease in plasma insulin (microUnits/mL) in male Wistar rats diabetic (D) group (number of rats = 11) where the diabetic state was induced by intravenous administration of streptozocin (STZ) at 60 mg/kg", "set-up": "dose 60 mg/kg", "method_in_brief": "as §1"}, "Rattus norvegicus [5]": {"species_on_record": "Rattus norvegicus", "assay": "Decrease in plasma triglyceride (mM) in male Wistar rats diabetic treated (DT) group (number of rats = 12) which received compound dissolved in tap water", "method_in_brief": "as §1"}, "Rattus norvegicus [6]": {"species_on_record": "Rattus norvegicus", "assay": "Decrease in fluid intake of male Wistar rats control treated (CT) group (number of rats = 11) which received compound dissolved in tap water", "method_in_brief": "(§3)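 Male Wistar rats; diabetes induced by a single tail-vein injection of streptozocin, 60 mg/kg in 0.9% NaCl, and non-diabetic rats got saline. Treated groups drank the compound in tap water (1.58 mM), and untreated groups drank tap water. Food and fluid intake per 24 h per cage was divided by rats per cage. Values at week 4, mean ± SEM, ANOVA/Newman-Keuls.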"}, "Rattus norvegicus [7]": {"system": "Rattus norvegicus", "assay": "Decrease in weight(g)in male Wistar rats diabetic (D) group (number of rats = 11) where the diabetic state was induced by intravenous administration of streptozocin (STZ) at 60 mg/kg", "set-up": "dose 60 mg/kg", "method_in_brief": "as §2"}, "Rattus norvegicus [8]": {"species_on_record": "Rattus norvegicus", "assay": "Decrease in food intake of Male Wistar ratsrecieved an equivalent volume of isotonic saline (C control group)", "method_in_brief": "as §3"}, "Rattus norvegicus [9]": {"species_on_record": "Rattus norvegicus", "assay": "Decrease in weight of Male Wistar ratsrecieved an equivalent volume of isotonic saline (C control group)", "method_in_brief": "as §2"}, "Rattus norvegicus [10]": {"species_on_record": "Rattus norvegicus", "assay": "Decrease in plasma triglyceride (mM) of male Wistar rats control treated (CT) group (number of rats = 11) which received compound dissolved in tap water", "method_in_brief": "as §1"}, "Rattus norvegicus [11]": {"species_on_record": "Rattus norvegicus", "assay": "Decrease in weight of male Wistar rats control treated (CT) group (number of rats = 11) which received compound dissolved in tap water", "method_in_brief": "as §2"}, "Rattus norvegicus [12]": {"species_on_record": "Rattus norvegicus", "assay": "Decrease in plasma glucose (mM) of Male Wistar ratsrecieved an equivalent volume of isotonic saline (C control group)", "method_in_brief": "as §1"}, "Rattus norvegicus [13]": {"species_on_record": "Rattus norvegicus", "assay": "Decrease in plasma insulin (microUnits/mL) of male Wistar rats control treated (CT) group (number of rats = 11) which received compound dissolved in tap water", "method_in_brief": "as §1"}, "Rattus norvegicus [14]": {"species_on_record": "Rattus norvegicus", "assay": "Decrease in plasma insulin (microUnits/mL) of Male Wistar ratsrecieved an equivalent volume of isotonic saline (C control group)", "method_in_brief": "as §1"}, "Rattus norvegicus [15]": {"system": "Rattus norvegicus", "assay": "Decrease in food (g/rat/day)in take in male Wistar rats diabetic (D) group (number of rats = 11) where the diabetic state was induced by intravenous administration of streptozocin (STZ) at 60 mg/kg", "set-up": "dose 60 mg/kg", "method_in_brief": "as §3"}, "Rattus norvegicus [16]": {"species_on_record": "Rattus norvegicus", "assay": "Decrease in plasma cholesterol (mM) in male Wistar rats diabetic treated (DT) group (number of rats = 12) which received compound dissolved in tap water", "method_in_brief": "as §1"}, "Rattus norvegicus [17]": {"species_on_record": "Rattus norvegicus", "assay": "Decrease in plasma glucose (mM) of male Wistar rats control treated (CT) group (number of rats = 11) which received compound dissolved in tap water", "method_in_brief": "as §1"}, "Rattus norvegicus [18]": {"species_on_record": "Rattus norvegicus", "assay": "Decrease in fluid (mL/rat/day)-intake in male Wistar rats diabetic treated (DT) group (number of rats = 12) which received compound dissolved in tap water", "method_in_brief": "as §3"}, "Rattus norvegicus [19]": {"species_on_record": "Rattus norvegicus", "assay": "Decrease in plasma glucose (mM) in male Wistar rats diabetic treated (DT) group (number of rats = 12) which received compound dissolved in tap water", "method_in_brief": "as §1"}, "Rattus norvegicus [20]": {"species_on_record": "Rattus norvegicus", "assay": "Decrease food (g/rat/day) intake in male Wistar rats diabetic treated (DT) group (number of rats = 12) which received compound dissolved in tap water", "method_in_brief": "as §3"}, "Rattus norvegicus [21]": {"system": "Rattus norvegicus", "assay": "Decrease in plasma glucose (mM)in male Wistar rats diabetic (D) group (number of rats = 11) where the diabetic state was induced by intravenous administration of streptozocin (STZ) at 60 mg/kg", "set-up": "dose 60 mg/kg", "method_in_brief": "as §1"}, "Rattus norvegicus [22]": {"system": "Rattus norvegicus", "assay": "Decrease in plasma cholesterol (mM)in male Wistar rats diabetic (D) group (number of rats = 11) where the diabetic state was induced by intravenous administration of streptozocin (STZ) at 60 mg/kg", "set-up": "dose 60 mg/kg", "method_in_brief": "as §1"}, "Rattus norvegicus [23]": {"species_on_record": "Rattus norvegicus", "assay": "Decrease in plasma cholesterol (mM) of Male Wistar ratsrecieved an equivalent volume of isotonic saline (C control group)", "method_in_brief": "as §1"}, "Rattus norvegicus [24]": {"species_on_record": "Rattus norvegicus", "assay": "Decrease in fluid intake of Male Wistar ratsrecieved an equivalent volume of isotonic saline (C control group)", "method_in_brief": "as §3"}, "Rattus norvegicus [25]": {"species_on_record": "Rattus norvegicus", "assay": "Decrease in food intake of male Wistar rats control treated (CT) group (number of rats = 11) which received compound dissolved in tap water", "method_in_brief": "as §3"}, "Rattus norvegicus [26]": {"species_on_record": "Rattus norvegicus", "assay": "Decrease in plasma cholesterol (mM) of male Wistar rats control treated (CT) group (number of rats = 11) which received compound dissolved in tap water", "method_in_brief": "as §1"}, "Rattus norvegicus [27]": {"species_on_record": "Rattus norvegicus", "assay": "Decrease in plasma triglyceride (mM) of Male Wistar ratsrecieved an equivalent volume of isotonic saline (C control group)", "method_in_brief": "as §1"}, "Rattus norvegicus [28]": {"system": "Rattus norvegicus", "assay": "Decrease in fluid (mL/rat/day)-intake-in male Wistar rats diabetic (D) group (number of rats = 11) where the diabetic state was induced by intravenous administration of streptozocin (STZ) at 60 mg/kg", "set-up": "dose 60 mg/kg", "method_in_brief": "as §3"}},
  "data": [
    {"substance": "BIS(MALTOLATO)OXOVANADIUM(IV)", "values": [
      {"measurement": "Plasma triglyceride", "setting": "Rattus norvegicus [1]", "result": 2.7, "unit": "mM"},
      {"measurement": "Plasma insulin", "setting": "Rattus norvegicus [2]", "result": 21.9, "unit": "uUnits ml-1"},
      {"measurement": "WEIGHT", "setting": "Rattus norvegicus [3]", "result": 311, "unit": "g"},
      {"measurement": "Plasma insulin", "setting": "Rattus norvegicus [4]", "result": 22, "unit": "uUnits ml-1"},
      {"measurement": "Plasma triglyceride", "setting": "Rattus norvegicus [5]", "result": 1.9, "unit": "mM"},
      {"measurement": "Fluid (ml rat-1 day-1)", "setting": "Rattus norvegicus [6]", "result": 43},
      {"measurement": "WEIGHT", "setting": "Rattus norvegicus [7]", "result": 349, "unit": "g"},
      {"measurement": "Food (g rat-1 day-1)", "setting": "Rattus norvegicus [8]", "result": 28.3},
      {"measurement": "WEIGHT", "setting": "Rattus norvegicus [9]", "result": 404, "unit": "g"},
      {"measurement": "Plasma triglyceride", "setting": "Rattus norvegicus [10]", "result": 2.1, "unit": "mM"},
      {"measurement": "WEIGHT", "setting": "Rattus norvegicus [11]", "result": 391, "unit": "g"},
      {"measurement": "Plasma glucose", "setting": "Rattus norvegicus [12]", "result": 4, "unit": "mM"},
      {"measurement": "Plasma insulin", "setting": "Rattus norvegicus [13]", "result": 21.6, "unit": "uUnits ml-1"},
      {"measurement": "Plasma insulin", "setting": "Rattus norvegicus [14]", "result": 35.6, "unit": "uUnits ml-1"},
      {"measurement": "Food (g rat-1 day-1)", "setting": "Rattus norvegicus [15]", "result": 63.5},
      {"measurement": "Plasma cholesterol", "setting": "Rattus norvegicus [16]", "result": 1.6, "unit": "mM"},
      {"measurement": "Plasma glucose", "setting": "Rattus norvegicus [17]", "result": 4.1, "unit": "mM"},
      {"measurement": "Fluid (ml rat-1 day-1)", "setting": "Rattus norvegicus [18]", "result": 52},
      {"measurement": "Plasma glucose", "setting": "Rattus norvegicus [19]", "result": 7, "unit": "mM"},
      {"measurement": "Food (g rat-1 day-1)", "setting": "Rattus norvegicus [20]", "result": 37.9},
      {"measurement": "Plasma glucose", "setting": "Rattus norvegicus [21]", "result": 13.9, "unit": "mM"},
      {"measurement": "Plasma cholesterol", "setting": "Rattus norvegicus [22]", "result": 2.4, "unit": "mM"},
      {"measurement": "Plasma cholesterol", "setting": "Rattus norvegicus [23]", "result": 1.4, "unit": "mM"},
      {"measurement": "Fluid (ml rat-1 day-1)", "setting": "Rattus norvegicus [24]", "result": 59},
      {"measurement": "Food (g rat-1 day-1)", "setting": "Rattus norvegicus [25]", "result": 28.8},
      {"measurement": "Plasma cholesterol", "setting": "Rattus norvegicus [26]", "result": 1.7, "unit": "mM"},
      {"measurement": "Plasma triglyceride", "setting": "Rattus norvegicus [27]", "result": 1.8, "unit": "mM"},
      {"measurement": "Fluid (ml rat-1 day-1)", "setting": "Rattus norvegicus [28]", "result": 264}
    ]}
  ]
}
